Holding throughout (assay type): functional
In experiment [1] the test system is Mus musculus. The experiment in a line: Compound was evaluated for the hypolipidemic activity in CF1 male mice at a dose of 20 mg/kg per day intraperitoneally for serum cholesterol at 16th day. The note with it: route intraperitoneal. In outline:
(§1)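 CF1 male mice (~30 g) were dosed ip daily. Tail-vein blood was collected on day 9 and day 16 between 8:00 and 9:30 a.m. Serum cholesterol was measured by modified Liebermann–Burchard on duplicate 25-µL samples. Triglyceride was measured on day 16 in a separate group, duplicate 50-µL samples. Values are % control, mean ± SD, N = 6; Student's t test.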

Experiment [2] concerns Mus musculus. Briefly: Hypolipidemic activity in CF1 male mice at a dose of 20 mg/kg per day, serum cholesterol measured on the 9th day. Summed up:
(§2)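 CF1 male mice (~30 g) were given 20 mg/kg per day ip at 11:00 a.m.; N = 6 per group. Tail-vein serum was collected in nonheparinized microcapillaries. Cholesterol was measured on days 9 and 16 by modified Liebermann–Burchard on duplicate 25 µL samples. Triglyceride was measured on day 16 in a separate group, duplicate 50 µL. Values are % control ± SD; Student's t test.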

The test system of experiment [3] is Mus musculus. Briefly: Compound was evaluated for the hypolipidemic activity in CF1 male mice at a dose of 20 mg/kg per day intraperitoneally for serum triglyceride at 16th day. The note with it: route intraperitoneal. Summed up:
as §1

Experiment [4] concerns Mus musculus. The experiment in a line: Hypolipidemic activity in CF1 male mice at a dose of 20 mg/kg per day, serum cholesterol measured on the 16th day. In outline:
as §2

Experiment [5] has as its system Mus musculus. Briefly: Hypolipidemic activity in CF1 male mice at a dose of 20 mg/kg per day, serum triglyceride measured on the 16th day. Summed up:
as §2

For experiment [6], the system named is Mus musculus. Briefly: Compound was evaluated for the hypolipidemic activity in CF1 male mice at a dose of 20 mg/kg per day intraperitoneally of serum cholesterol at 9th day. Conditions: route intraperitoneal; in the assay text read “150 mg/kg” for “20 mg/kg”. Summed up:
as §1

The record followed here is ChEMBL document CHEMBL1123129, “Hypolipidemic activity of indan-1,3-dione derivatives in rodents” (J Med Chem, 1985).

On to `O=C(O)c1ccc(C2C(=O)c3ccccc3C2=O)cc1`, for which the Control in the experiment with Mus musculus [1] came to 78%; with Mus musculus [3], 95%. Besides, the “Serum cholesterol, % of control” value in the experiment on Mus musculus [2] came to 95%.

`O=C1c2ccccc2C(=O)C1c1ccc2ccccc2c1`: the “Serum cholesterol, % of control” value with Mus musculus [4] is on record as 66%; with Mus musculus [2], 72%. Besides, the “Serum triglyceride, % of control” value in the experiment on Mus musculus [5] is recorded as 66%.

With `O=C1CC(=O)c2ccccc21`, the “Serum cholesterol, % of control” value with Mus musculus [4] amounted to 60%; with Mus musculus [2], 74%. Besides, in the experiment on Mus musculus [5], the “Serum triglyceride, % of control” value was determined as 79%.

For the compound `CCOc1ccc(C2C(=O)c3ccccc3C2=O)cc1`, the “Serum cholesterol, % of control” value with Mus musculus [4] is recorded as 59%; with Mus musculus [2], 66%. Moreover, in the experiment on Mus musculus [5], the “Serum triglyceride, % of control” value came out at 81%.

Regarding `O=C1c2ccccc2C(=O)C1c1c(Cl)cccc1Cl`, the “Serum cholesterol, % of control” value was found to be 68% in the experiment on Mus musculus [4] and 71% in the experiment on Mus musculus [2]. For the same compound, the “Serum triglyceride, % of control” value in the experiment on Mus musculus [5] was found to be 61%.

With `CCC1C(=O)c2ccccc2C1=O`, the “Serum cholesterol, % of control” value was determined as 60% in the experiment with Mus musculus [4] and 63% in the experiment on Mus musculus [2]. In the experiment with Mus musculus [5], the “Serum triglyceride, % of control” value is recorded as 63%.

Consider `CC1C(=O)c2ccccc2C1=O`, for which the “Serum cholesterol, % of control” value is on record as 58% in the experiment on Mus musculus [4] and 74% with Mus musculus [2]. Besides, in the experiment on Mus musculus [5], the “Serum triglyceride, % of control” value was determined as 61%.

For the compound `O=C1c2ccccc2C(=O)C1c1ccc(Cl)cc1Cl`, the results for the “Serum cholesterol, % of control” value in the experiment with Mus musculus [4] and with Mus musculus [2] were 73% and 89%, respectively. In addition, the “Serum triglyceride, % of control” value in the experiment with Mus musculus [5] is given as 87%.

On to `CCCCCC1C(=O)c2ccccc2C1=O`, for which the “Serum cholesterol, % of control” value worked out at 64% with Mus musculus [4] and 65% in the experiment with Mus musculus [2]. For the same compound, the “Serum triglyceride, % of control” value with Mus musculus [5] was found to be 70%.

Consider `O=C1c2ccccc2C(=O)C1c1ccc(Cl)c(Cl)c1`, for which the “Serum cholesterol, % of control” value with Mus musculus [4] was found to be 84%; in the experiment with Mus musculus [2] it was 93%. The “Serum triglyceride, % of control” value in the experiment on Mus musculus [5] is on record as 89%.

On to `Cc1ccc(C2C(=O)c3ccccc3C2=O)c(C)c1`, for which the entries for the “Serum cholesterol, % of control” value in the experiment with Mus musculus [4] and in the experiment on Mus musculus [2] were 54% and 61%, respectively. In addition, the “Serum triglyceride, % of control” value in the experiment on Mus musculus [5] amounted to 58%.

In the case of `COc1cccc(C2C(=O)c3ccccc3C2=O)c1`, the “Serum cholesterol, % of control” value in the experiment on Mus musculus [4] came out at 67%; in the experiment on Mus musculus [2], 75%. The “Serum triglyceride, % of control” value in the experiment with Mus musculus [5] came out at 55%.

On to `O=C(O)c1ccccc1C1C(=O)c2ccccc2C1=O`, for which the Control in the experiment with Mus musculus [1] is 78%; in the experiment with Mus musculus [3] it was 52%. Besides, in the experiment with Mus musculus [2], the “Serum cholesterol, % of control” value is listed as 79%.

Consider `CCCCC1C(=O)c2ccccc2C1=O`, for which the figures for the “Serum cholesterol, % of control” value with Mus musculus [4] and in the experiment with Mus musculus [2] were 58% and 74%, respectively. Further, the “Serum triglyceride, % of control” value in the experiment on Mus musculus [5] was determined as 63%.

On to `O=C1c2ccccc2C(=O)C1c1ccc(-c2ccccc2)cc1`, for which the “Serum cholesterol, % of control” value came out at 64% in the experiment on Mus musculus [4] and 78% with Mus musculus [2]. Moreover, in the experiment on Mus musculus [5], the “Serum triglyceride, % of control” value stood at 63%.

Take `CCCC1C(=O)c2ccccc2C1=O`: the figures for the “Serum cholesterol, % of control” value in the experiment with Mus musculus [4] and in the experiment on Mus musculus [2] were 66% and 68%, respectively. Further, the “Serum triglyceride, % of control” value with Mus musculus [5] worked out at 52%.

With `Cc1ccccc1C1C(=O)c2ccccc2C1=O`, the “Serum cholesterol, % of control” value in the experiment with Mus musculus [4] is recorded as 69%; in the experiment with Mus musculus [2], 73%. Besides, the “Serum triglyceride, % of control” value in the experiment on Mus musculus [5] amounted to 49%.

With `COc1ccc(C2C(=O)c3ccccc3C2=O)c(OC)c1`, the “Serum cholesterol, % of control” value in the experiment with Mus musculus [4] is on record as 74%; with Mus musculus [2] it was 89%. The “Serum triglyceride, % of control” value with Mus musculus [5] is given as 87%.

For `O=C1c2ccccc2C(=O)C1c1cccc(Cl)c1`, the “Serum cholesterol, % of control” value with Mus musculus [4] is recorded as 60%; with Mus musculus [2] it was 70%. The “Serum triglyceride, % of control” value in the experiment with Mus musculus [5] came out at 70%.

`O=C1c2ccccc2C(=O)C1c1ccccc1Cl`: the results for the “Serum cholesterol, % of control” value with Mus musculus [4] and with Mus musculus [2] were 56% and 75%, respectively. Moreover, in the experiment with Mus musculus [5], the “Serum triglyceride, % of control” value is 55%.

For `COc1ccc(C2C(=O)c3ccccc3C2=O)cc1OC`, the figures for the “Serum cholesterol, % of control” value in the experiment on Mus musculus [4] and in the experiment on Mus musculus [2] were 69% and 75%, respectively. The “Serum triglyceride, % of control” value with Mus musculus [5] was 66%.

Turning to `Cc1ccc(C2C(=O)c3ccccc3C2=O)cc1`, the “Serum cholesterol, % of control” value in the experiment with Mus musculus [4] turned out to be 65%; with Mus musculus [2], 68%. In the experiment on Mus musculus [5], the “Serum triglyceride, % of control” value was found to be 42%.

`Cc1cccc(C2C(=O)c3ccccc3C2=O)c1`: the “Serum cholesterol, % of control” value is listed as 71% in the experiment with Mus musculus [4] and 75% in the experiment on Mus musculus [2]. The “Serum triglyceride, % of control” value in the experiment with Mus musculus [5] is reported as 51%.

In the case of `COc1ccccc1C1C(=O)c2ccccc2C1=O`, the “Serum cholesterol, % of control” value turned out to be 72% in the experiment with Mus musculus [4] and 79% in the experiment with Mus musculus [2]. Also, the “Serum triglyceride, % of control” value in the experiment with Mus musculus [5] amounted to 48%.

Take `O=C1c2ccccc2C(=O)C1c1ccc(Br)cc1` [BROMINDIONE]: the figures for the “Serum cholesterol, % of control” value in the experiment on Mus musculus [4] and with Mus musculus [2] were 56% and 72%, respectively. Moreover, the “Serum triglyceride, % of control” value in the experiment with Mus musculus [5] was 66%.

Take `CCOC(=O)C(C)(C)Oc1ccc(Cl)cc1` [CLOFIBRATE]: the “Serum cholesterol, % of control” value with Mus musculus [4] was 87%. For the same compound, in the experiment on Mus musculus [5], the “Serum triglyceride, % of control” value stood at 75%. The Control with Mus musculus [6] is recorded as 88%.

Consider `O=C1c2ccccc2C(=O)C1c1ccc(Cl)cc1` [CLORINDIONE], for which the “Serum cholesterol, % of control” value in the experiment with Mus musculus [4] was 63%; with Mus musculus [2], 64%. In addition, the “Serum triglyceride, % of control” value with Mus musculus [5] amounted to 47%.

For the compound `O=C1c2ccccc2C(=O)C1c1ccccc1` [PHENINDIONE], the “Serum cholesterol, % of control” value with Mus musculus [4] was 60%; in the experiment on Mus musculus [2], 64%. In addition, the “Serum triglyceride, % of control” value in the experiment on Mus musculus [5] came to 60%.
